The values below come from ChEMBL document CHEMBL1152317, “Hypoglycemic activity of extracts and compounds from the leaves of Hintonia standleyana and H. latiflora: potential alternatives to the use of the stem bark of these species” (2009).

What all share (format): functional
Experiment [1] deals with Rattus norvegicus. Nature of the experiment: Hypoglycemic activity in normal Wistar rat assessed as variation in glycemia at 10 mg/kg administered via intragastric route after 5 hrs by glucose oxidase method relative to control. The essentials:
(§1)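 Normoglycemic rats (180–220 g), 6 per group, standard pellet diet and water ad libitum. Test agent was suspended in 0.05% Tween 80 in saline and given by gavage. Controls got vehicle at 0.5 mL/100 g. Tail-incision blood was sampled at 0 h and after dosing and read by glucometer. Glycemia change was expressed as % of the 0 h value; ANOVA with Dunnett's test versus vehicle.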

For experiment [2], the system named is Rattus norvegicus. Kind of experiment: Hypoglycemic activity in normal Wistar rat assessed as variation in glycemia at 10 mg/kg administered via intragastric route after 7 hrs by glucose oxidase method relative to control. In a few lines: as §1
Experiment [3] deals with Rattus norvegicus. Nature of the experiment: Antihyperglycemic activity in streptozotocin-induced diabetic Wistar rat assessed as variation in glycemia at 10 mg/kg administered via intragastric route 7 days after streptozotocin challenge measured after 1.5 hrs of compound administration by glucose oxidase method relative to control. The essentials:
(§2)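 Diabetes induced by single ip streptozotocin 50 mg/kg in 0.1 M citrate buffer pH 4.5; rats with glucose above 250 mg/dL after 7 days included. Rats 180–220 g, 6 per group. Test agent suspended in 0.05% Tween 80 in saline, given intragastrically; vehicle controls. Tail-vein blood sampled at 0 h and after dosing; glucometer reading; % change calculated from 0 h value.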

Experiment [4] relates to Rattus norvegicus. Nature of the experiment: Antihyperglycemic activity in streptozotocin-induced diabetic Wistar rat assessed as variation in glycemia at 10 mg/kg administered via intragastric route 7 days after streptozotocin challenge measured after 5 hrs of compound administration by glucose oxidase method relative to control. The essentials: as §2
In experiment [5] the test system is Rattus norvegicus. Nature of the experiment: Hypoglycemic activity in normal Wistar rat assessed as variation in glycemia at 10 mg/kg administered via intragastric route after 1.5 hrs by glucose oxidase method relative to control. In a few lines:
as §1

In experiment [6] the test system is Rattus norvegicus. Nature of the experiment: Hypoglycemic activity in normal Wistar rat assessed as variation in glycemia at 10 mg/kg administered via intragastric route after 3 hrs by glucose oxidase method relative to control. In a few lines:
as §1

For experiment [7], the system named is Rattus norvegicus. Nature of the experiment: Antihyperglycemic activity in streptozotocin-induced diabetic Wistar rat assessed as variation in glycemia at 10 mg/kg administered via intragastric route 7 days after streptozotocin challenge measured after 9 hrs of compound administration by glucose oxidase method relative to control. The essentials:
as §2

In experiment [8] the test system is Rattus norvegicus. Nature of the experiment: Antihyperglycemic activity in streptozotocin-induced diabetic Wistar rat assessed as variation in glycemia at 10 mg/kg administered via intragastric route 7 days after streptozotocin challenge measured after 7 hrs of compound administration by glucose oxidase method relative to control. In a few lines:
as §2

Experiment [9] relates to Rattus norvegicus. Nature of the experiment: Hypoglycemic activity in normal Wistar rat assessed as variation in glycemia at 10 mg/kg administered via intragastric route after 9 hrs by glucose oxidase method relative to control. The essentials: as §1
Experiment [10] concerns Rattus norvegicus. Nature of the experiment: Antihyperglycemic activity in streptozotocin-induced diabetic Wistar rat assessed as variation in glycemia at 10 mg/kg administered via intragastric route 7 days after streptozotocin challenge measured after 3 hrs of compound administration by glucose oxidase method relative to control. In a few lines:
as §2

As for `CC(=O)OC[C@H]1O[C@@H](Oc2cc(O)cc3oc(=O)cc(-c4ccc(O)c(O)c4)c23)[C@H](O)[C@@H](O)[C@H]1O`, the Activity in the experiment with Rattus norvegicus [1] was -28.6%; with Rattus norvegicus [2], -25%; in the experiment with Rattus norvegicus [3], -5%; in the experiment with Rattus norvegicus [4], -29.5%; with Rattus norvegicus [5] it was -9.2%; in the experiment on Rattus norvegicus [6] it was -29.9%. Besides, the Activity in the experiment on Rattus norvegicus [7] was -37.2%; in the experiment with Rattus norvegicus [8] it was -34.7%; in the experiment on Rattus norvegicus [9] it was -30.6%; in the experiment with Rattus norvegicus [10], -20.7%.
Turning to `CC(=O)OC[C@H]1O[C@@H](Oc2cc(O)cc3oc(=O)cc(-c4ccc(O)cc4)c23)[C@H](O)[C@@H](O)[C@H]1O`, the Activity with Rattus norvegicus [1] is given as -20.9%; in the experiment with Rattus norvegicus [2], -27.2%; in the experiment with Rattus norvegicus [3], -11%; with Rattus norvegicus [4] it was -22.7%; with Rattus norvegicus [5], -10.3%; in the experiment on Rattus norvegicus [6], -17.8%. Moreover, the Activity in the experiment on Rattus norvegicus [7] is listed as -27.1%; in the experiment on Rattus norvegicus [8], -25.2%; in the experiment with Rattus norvegicus [9] it was -24%; in the experiment on Rattus norvegicus [10] it was -24.9%.
In the case of `COc1ccc(Cl)cc1C(=O)NCCc1ccc(S(=O)(=O)NC(=O)NC2CCCCC2)cc1` [GLYBURIDE], the Activity in the experiment with Rattus norvegicus [1] was -47.6%; in the experiment on Rattus norvegicus [2], -41.8%; in the experiment with Rattus norvegicus [3] it was -13.7%; with Rattus norvegicus [4] it was -35.9%; in the experiment with Rattus norvegicus [5], -8.4%; in the experiment on Rattus norvegicus [6], -30.1%. Moreover, the Activity with Rattus norvegicus [7] is -36.7%; in the experiment on Rattus norvegicus [8] it was -35.2%; in the experiment with Rattus norvegicus [9] it was -37.1%; in the experiment on Rattus norvegicus [10], -35.5%.
